# Measurements as given in ChEMBL document CHEMBL4680077, “Differentiation of skeletal osteogenic progenitor cells to osteoblasts with 3,4-diarylbenzopyran based amide derivatives: Novel osteogenic agents” (Eur J Med Chem, 2016).
# Calls of active or inactive are those of the source. The calls are words filed in the database; no cut-off is given here.
# Assays:
# Mus musculus [1] = experiment: In vivo osteogenic activity in ovariectomized BALB/c mouse assessed as increase in energy required to break bone at 1 to 10 mg/kg, po via gavage administered for 1 month by TKC Muromachi bone strength testing method; format: functional, organism-based; settings: dose 1-10 mg/kg, time 1.0 months
# How it was run: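 Ovariectomized balb/c mice were gavaged with 1 or 10 mg kg-1 daily for one month. Bones were then tested on a bone strength tester for energy, stiffness and force to break. Mean ± SEM compared with the Ovx vehicle group.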
# Mus musculus [2] = experiment: In vivo osteogenic activity in ovariectomized BALB/c mouse assessed as increase in trabecular number at 1 to 10 mg/kg, po via gavage administered for 1 month by microCT imaging analysis; format: functional, organism-based; settings: dose 1-10 mg/kg, time 1.0 months
# How it was run: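 Ovariectomized female balb/c mice, 8 weeks old, 10 per group, received 1.0 or 10.0 mg kg-1 once daily by oral gavage (gum acacia vehicle) for 4 weeks, alongside sham and Ovx vehicle groups. Femurs were scanned by microCT. BV/TV, Tb.N and Tb.Sp were derived by the mean intercept length method. Mean ± SE.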
# [3] = Acute toxicity in Swiss albino mouse assessed as mortality at 5 to 1000 mg/kg, po measured after 7 days; format: organism-based; settings: in vivo, 168 h, dose 5-1000 mg/kg, time 7 day
# How it was run: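 Acute oral toxicity per OECD guidelines 420, 423 and 425. Swiss albino mice received a single oral dose at 5, 50, 300 or 1000 mg kg1 body weight, with vehicle controls. Animals were watched for morbidity, mortality and observational changes over 7 days. Tail-vein blood was then taken for hematology and serum biochemistry. Organs were inspected at sacrifice. n = 6 per group.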
# [4] = Acute toxicity in Swiss albino mouse assessed as SGOT level at 5 mg/kg, po measured after 7 days (reference value: 31.99 +/- 3.37 U/L); format: organism-based; settings: in vivo, 168 h, time 7 day
# [5] = Acute toxicity in Swiss albino mouse assessed as haemoglobin level at 1000 mg/kg, po measured after 7 days (reference value: 10.86 +/- 0.87 g/dL); format: organism-based; settings: in vivo, 168 h, time 7 day
# [6] = Acute toxicity in Swiss albino mouse assessed as eosinophil count at 1000 mg/kg, po measured after 7 days (reference value: 6.34 +/- 1.04 %); format: organism-based; settings: in vivo, 168 h, time 7 day
# [7] = Acute toxicity in Swiss albino mouse assessed as RBC count at 50 mg/kg, po measured after 7 days (Rvb =6.0 +/- 0.28 million/mm3); format: organism-based; settings: in vivo, 168 h, time 7 day
# [8] = Acute toxicity in Swiss albino mouse assessed as WBC count per thousand/mm3 at 1000 mg/kg, po measured after 7 days (reference value: 6.84 +/- 0.83 /mm3); format: organism-based; settings: in vivo, 168 h, time 7 day
# [9] = Acute toxicity in Swiss albino mouse assessed as haemoglobin level at 5 mg/kg, po measured after 7 days (reference value: 10.86 +/- 0.87 g/dL); format: organism-based; settings: in vivo, 168 h, time 7 day
# [10] = Acute toxicity in Swiss albino mouse assessed as absolute brain weight at 5 mg/kg, po measured after 7 days (reference value: 0.37 +/- 0.02 g); format: organism-based; settings: in vivo, 168 h, time 7 day
# [11] = Acute toxicity in Swiss albino mouse assessed as SGPT level at 5 mg/kg, po measured after 7 days (reference value: 14.04 +/- 1.45 U/L); format: organism-based; settings: in vivo, 168 h, time 7 day
# [12] = Acute toxicity in Swiss albino mouse assessed as serum protein level at 5 mg/kg, po measured after 7 days (reference value: 0.66 +/- 0.01 mg/ml); format: organism-based; settings: in vivo, 168 h, time 7 day
# Calvarial osteoblast = experiment: Induction of osteoblast differentiation in mouse calvarial osteoblast assessed as increase in BMP-2 mRNA expression at 1 pM incubated for 48 hrs by qPCR analysis; format: functional, cell-based
# How it was run: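 Calvarial osteoblasts were treated at 1 pM for 24 and 48 h. Total RNA was extracted with TRIzol, and cDNA was made from 2 µg RNA. qPCR ran 40 cycles for BMP-2, RUNX-2, OCN and collagen type 1, with normalization to GAPDH. Mean ± SEM of three independent experiments.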
# [13] = Acute toxicity in Swiss albino mouse assessed as creatinine level at 1000 mg/kg, po measured after 7 days (reference value: 0.97 +/- 0.07 mg/dL); format: organism-based; settings: in vivo, 168 h, time 7 day
# [14] = Acute toxicity in Swiss albino mouse assessed as absolute lung weight at 300 mg/kg, po measured after 7 days (reference value: 0.16 +/- 0.01 g); format: organism-based; settings: in vivo, 168 h, time 7 day
# [15] = Acute toxicity in Swiss albino mouse assessed as eosinophil count at 5 mg/kg, po measured after 7 days (reference value: 6.34 +/- 1.04 %); format: organism-based; settings: in vivo, 168 h, time 7 day
# [16] = Acute toxicity in Swiss albino mouse assessed as relative lung weight at 1000 mg/kg, po measured after 7 days (reference value: 0.70 +/- 0.08 %); format: organism-based; settings: in vivo, 168 h, time 7 day
# [17] = Acute toxicity in Swiss albino mouse assessed as neutrophil count at 1000 mg/kg, po measured after 7 days (reference value: 41.50 +/- 4.08 %); format: organism-based; settings: in vivo, 168 h, time 7 day
# [18] = AUC (0 to 24 hrs) in Sprague-Dawley rat at 1 mg/kg, iv measured upto 24 hrs by LC-MS/MS analysis; format: ADME, organism-based; parameters: route intravenous, dose 1 mg/kg, time <=24; settings: in vivo
# How it was run: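 Female Sprague-Dawley rats (n = 4 per route), fasted overnight (12-14 h); 1 mg/kg orally in 0.25% CMC suspension, or an i.v. tail-vein bolus in DMSO-PEG400-ethanol-water (4:3:1:2). Retro-orbital blood was taken up to 24 h, and plasma was extracted with n-hexane (halofantrine IS). LC-MS/MS linear range 0.5-200 ng/mL. AUC0-24 was calculated by the linear trapezoidal rule, non-compartmental; mean ± S.D.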
# [19] = Acute toxicity in Swiss albino mouse assessed as malondialdehyde level at 1000 mg/kg, po measured after 7 days (reference value: 0.14 +/- 0.01 nM/mg); format: organism-based; settings: in vivo, 168 h, time 7 day
# [20] = Acute toxicity in Swiss albino mouse assessed as relative lung weight at 50 mg/kg, po measured after 7 days (reference value: 0.70 +/- 0.08 %); format: organism-based; settings: in vivo, 168 h, time 7 day
# [21] = Toxicity in ovariectomized BALB/c mouse assessed as uterine estrogenicity by measuring uterine weights at 1 to 10 mg/kg, po administered for 30 days and measured on day 30; format: organism-based; settings: in vivo, 720 h, dose 1-10 mg/kg, time 30 day
# How it was run: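 Six-to-eight-week-old balb/c mice (n = 10) were ovariectomized and dosed orally for 30 consecutive days: test agent at 1 or 10 mg kg-1 day-1, or 17β-E2 at 0.01 mg kg-1 day-1. Uterine weights were recorded and compared with the Ovx vehicle group; mean ± SEM.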
# [22] = Acute toxicity in Swiss albino mouse assessed as WBC count per thousand/mm3 at 50 mg/kg, po measured after 7 days (reference value: 6.84 +/- 0.83 /mm3); format: organism-based; settings: in vivo, 168 h, time 7 day
# [23] = Acute toxicity in Swiss albino mouse assessed as albumin level at 1000 mg/kg, po measured after 7 days (reference value: 3.24 +/- 0.30 g/dL); format: organism-based; settings: in vivo, 168 h, time 7 day
# [24] = Acute toxicity in Swiss albino mouse assessed as absolute kidney weight at 5 mg/kg, po measured after 7 days (reference value: 0.29 +/- 0.02 g); format: organism-based; settings: in vivo, 168 h, time 7 day
smiles,measurement,setting,value
CCCCN(C)C(=O)CCCCOc1ccc([C@H]2c3ccc(OC)cc3OC(C)(C)[C@@H]2c2ccccc2)cc1,Activity,Mus musculus [1],Active
same,Activity,Mus musculus [2],Active
same,Activity,[3],Non-Toxic
same,Activity,[4],33.05 U/L
same,Activity,[5],11.35 g/dL
same,Activity,[6],5.35%
same,Activity,[7],8.16 million/mm3
same,Activity,[8],5.1 /mm3
same,Activity,[9],12.94 g/dL
same,Activity,[10],0.35 g
same,Activity,[11],17.44 U/L
same,Activity,[12],0.74 mg/mL
same,Activity,Calvarial osteoblast,Active
same,Activity,[13],0.69 mg/dL
same,Activity,[14],0.17 g
same,Activity,[15],8.35%
same,Activity,[16],0.75%
same,Activity,[17],46.03%
same,AUC(0-t),[18],852 ng·h/mL
same,Activity,[19],0.16 nM/mg
same,Activity,[20],0.84%
same,Activity,[21],Non-Toxic
same,Activity,[22],5.69 /mm3
same,Activity,[23],3.98 g/dL
same,Activity,[24],0.28 g
